This is an account of results in ChEMBL document CHEMBL1250517, “Synthesis and characterization of novel indole derivatives reveal improved therapeutic agents for treatment of ischemia/reperfusion (I/R) injury” (J Med Chem, 2010).

Experiment [1] deals with Mus musculus. Description: Antiinflammatory activity in Kunming mouse assessed as inhibition of xylene-induced ear edema at 20 mg/kg, po. Type of experiment: functional.
The test system of experiment [2] is Rattus norvegicus. Description: Antiinflammatory activity in Wistar rat assessed as inhibition of carrageenan-induced paw edema at 20 mg/kg, po administered prior to carrageenan challenge measured after 1 hrs post carrageenan challenge. Type of experiment: functional. A general note: Carrageenan injected into the paw causes an acute inflammation.
The subject of experiment [3] is Rattus norvegicus. Put plainly: Antiinflammatory activity in Wistar rat assessed as inhibition of carrageenan-induced paw edema at 20 mg/kg, po administered prior to carrageenan challenge measured after 3 hrs post carrageenan challenge. Type of experiment: functional.
The test system of experiment [4] is Rattus norvegicus. Put plainly: Antiinflammatory activity in Wistar rat assessed as inhibition of carrageenan-induced paw edema at 20 mg/kg, po administered prior to carrageenan challenge measured after 5 hrs post carrageenan challenge. Type of experiment: functional.
Experiment [5] concerns Mus musculus. Put plainly: Antiinflammatory activity in Kunming mouse assessed as inhibition of xylene-induced ear edema at 10 mg/kg, po. Type of experiment: functional.
The subject of experiment [6] is Mus musculus. Description: Antiinflammatory activity in Kunming mouse assessed as inhibition of xylene-induced ear edema at 5 mg/kg, po. Type of experiment: functional.
Experiment [7] relates to PC-12. Put plainly: Antioxidant activity against nitric oxide scavenging activity in rat PC12 cells assessed as cell survival after 14 hrs by MTT assay. Type of experiment: functional, cell-based. The conditions noted are these: PC-12, 14 h. The method, boiled down: (§1)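 PC12 cells (rat adrenal medulla pheochromocytoma) are exposed to free radicals. Compound is given either as preincubation before radical exposure or as incubation after exposure. Viability is read by MTT reduction.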

Experiment [8] deals with PC-12. Put plainly: Antioxidant activity against H2O2 scavenging activity in rat PC12 cells assessed as cell survival after 14 hrs by MTT assay. The conditions noted are these: PC-12, 14 h. Type of experiment: functional, cell-based. In outline: as §1
Background: Formazan colour is commonly taken as a measure of viable cells.

The subject of experiment [9] is PC-12. Put plainly: Antioxidant activity against hydroxyl scavenging activity in rat PC12 cells assessed as cell survival after 14 hrs by MTT assay. Type of experiment: functional, cell-based. The conditions noted are these: PC-12, 14 h. In outline:
as §1

Experiment [10] has as its system Rattus norvegicus. Put plainly: Antiinflammatory activity against ischemia-reperfused lung tissue edema Wistar rat assessed as ratio of wet tissue weight to dry tissue weight at 20 mg/kg, ip. Type of experiment: functional. The conditions noted are these: route intraperitoneal. In outline:
(§2)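 Hind-limb ischemia/reperfusion injury model in rats, with compound at 20 mg/kg. Local injury assessed in skeletal muscle and remote injury in lung. Tissue edema is expressed as wet-to-dry tissue weight ratio. Lipid peroxidation is measured as MDA in plasma and lung, and histology uses H&E-stained sections.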

The subject of experiment [11] is Rattus norvegicus. Put plainly: Antiinflammatory activity in ischemia-reperfused Wistar rat assessed as TNFalpha level at 20 mg/kg, ip (RVb = 123.4 +/- 8.9 pg/mL). Type of experiment: functional. The conditions noted are these: route intraperitoneal. The method, boiled down: as §2
The subject of experiment [12] is Rattus norvegicus. Put plainly: Antiinflammatory activity in ischemia-reperfused Wistar rat assessed as plasma MDA level at 20 mg/kg, ip (RVb = 3.53 +/- 0.34 nmol/mL). Type of experiment: functional. The conditions noted are these: route intraperitoneal. In outline: as §2
In experiment [13] the test system is Rattus norvegicus. Description: Antiinflammatory activity in ischemia-reperfused Wistar rat assessed as lung MDA level at 20 mg/kg, ip measured per gram of tissue (RVb = 72.4 +/- 5.1 nmol). The conditions noted are these: route intraperitoneal. Type of experiment: functional. In outline: as §2
The subject of experiment [14] is Rattus norvegicus. Put plainly: Antiinflammatory activity in ischemia-reperfused Wistar rat assessed as MPO level at 20 mg/kg, ip (RVb = 17.3 +/- 0.8 U/g). The conditions noted are these: route intraperitoneal. Type of experiment: functional. The method, boiled down:
as §2

For experiment [15], the system named is Rattus norvegicus. Put plainly: Antiinflammatory activity against ischemia-reperfused muscle tissue edema Wistar rat assessed as ratio of wet tissue weight to dry tissue weight at 20 mg/kg, ip. Type of experiment: functional. As to conditions: route intraperitoneal. The method, boiled down:
as §2

Molecules are shown by their SMILES.

Take `C[C@H]1O[C@@H](CC=O)OC[C@H]1NC(=O)Cc1ccccc1`: the inhibition in vivo at 20 mg/kg in the experiment on Mus musculus [1] was found to be 21.9%; with Rattus norvegicus [2] it was 18.4%; with Rattus norvegicus [3] it was 17.5%; in the experiment with Rattus norvegicus [4] it was 12.9%.

Consider `COC(C[C@H]1OC[C@@H](NC(=O)Cc2ccccc2)[C@@H](C)O1)OC`, for which the inhibition in vivo at 20 mg/kg is 38.1% in the experiment on Mus musculus [1], 23.6% with Rattus norvegicus [2], 33.3% with Rattus norvegicus [3] and 17.1% in the experiment on Rattus norvegicus [4].

As for `COc1ccc2[nH]c3c(c2c1)CCN[C@@H]3C[C@H]1OC[C@@H](NC(=O)Cc2ccccc2)[C@@H](C)O1`, the inhibition in vivo at 20 mg/kg in the experiment on Mus musculus [1] came out at 66%; in the experiment on Rattus norvegicus [2] it was 44.7%; with Rattus norvegicus [3], 52.4%; in the experiment with Rattus norvegicus [4], 34.3%. For the same compound, the inhibition in vivo at 10 mg/kg in the experiment with Mus musculus [5] amounted to 32.3%. Moreover, the inhibition in vivo at 5 mg/kg with Mus musculus [6] came to 18.1%. The results for the concentration for a half-maximal effect (EC50) in the experiment on PC-12 [7], with PC-12 [8] and with PC-12 [9] were > 100 µM, 86.8 µM and 79.6 µM, respectively.

Consider `C[C@H]1O[C@@H](C[C@H]2NCCc3c2[nH]c2ccccc32)OC[C@H]1NC(=O)Cc1ccccc1`, for which the inhibition in vivo at 20 mg/kg in the experiment with Mus musculus [1] was determined as 44.4%; in the experiment on Rattus norvegicus [2] it was 34.2%; with Rattus norvegicus [3], 47.6%; in the experiment with Rattus norvegicus [4] it was 21.4%.

As to `COC(=O)[C@@H]1Cc2c([nH]c3ccccc23)[C@@H](C[C@H]2OC[C@@H](NC(=O)Cc3ccccc3)[C@@H](C)O2)N1`, the inhibition in vivo at 20 mg/kg turned out to be 60% in the experiment with Mus musculus [1], 39.5% in the experiment on Rattus norvegicus [2], 49.2% in the experiment on Rattus norvegicus [3] and 35.7% in the experiment with Rattus norvegicus [4]. For the same compound, in the experiment with Mus musculus [5], the inhibition in vivo at 10 mg/kg was determined as 30.1%. Moreover, the inhibition in vivo at 5 mg/kg with Mus musculus [6] is 16.8%. Moreover, the concentration for a half-maximal effect (EC50) is > 100 µM in the experiment with PC-12 [7], 91.6 µM in the experiment with PC-12 [8] and 88.1 µM with PC-12 [9].

In the case of `COC(=O)[C@@H]1Cc2c([nH]c3ccccc23)[C@H](C[C@H]2OC[C@@H](NC(=O)Cc3ccccc3)[C@@H](C)O2)N1`, the inhibition in vivo at 20 mg/kg with Mus musculus [1] amounted to 40.6%; with Rattus norvegicus [2] it was 28.9%; in the experiment on Rattus norvegicus [3], 38.1%; in the experiment on Rattus norvegicus [4] it was 20%.

With `COc1ccc2[nH]c3c(c2c1)CCN[C@@H]3C[C@H]1OC[C@@H](N)[C@@H](C)O1`, the Ratio is 3.98 in the experiment on Rattus norvegicus [10] and 4.03 in the experiment with Rattus norvegicus [15]. In addition, the inhibition in vivo at 20 mg/kg in the experiment on Mus musculus [1] worked out at 81.5%; in the experiment on Rattus norvegicus [2], 31.5%; in the experiment with Rattus norvegicus [3], 68.5%; in the experiment with Rattus norvegicus [4], 57.1%. The inhibition in vivo at 10 mg/kg with Mus musculus [5] is 57.8%. Besides, the inhibition in vivo at 5 mg/kg in the experiment with Mus musculus [6] came to 30.5%. For the same compound, the EC50 was 88.5 µM with PC-12 [7], 32.5 µM in the experiment with PC-12 [8] and 25.7 µM in the experiment on PC-12 [9]. Besides, the Activity in the experiment with Rattus norvegicus [11] came to 76.6 pg/mL; in the experiment with Rattus norvegicus [12], 2.05 nmol/mL; in the experiment with Rattus norvegicus [13], 49.5 nmol; in the experiment on Rattus norvegicus [14] it was 10.7 U/g.

For `C[C@H]1O[C@@H](C[C@H]2NCCc3c2[nH]c2ccccc32)OC[C@H]1N`, the inhibition in vivo at 20 mg/kg with Mus musculus [1] stood at 50.4%; in the experiment on Rattus norvegicus [2], 21%; with Rattus norvegicus [3], 59.7%; in the experiment with Rattus norvegicus [4] it was 30%.

As to `COC(=O)[C@@H]1Cc2c([nH]c3ccccc23)[C@@H](C[C@H]2OC[C@@H](N)[C@@H](C)O2)N1`, the inhibition in vivo at 20 mg/kg in the experiment on Mus musculus [1] was 74.3%; with Rattus norvegicus [2], 26.3%; with Rattus norvegicus [3], 61.4%; in the experiment with Rattus norvegicus [4], 48.6%. In addition, the inhibition in vivo at 10 mg/kg with Mus musculus [5] stood at 60%. In addition, in the experiment with Mus musculus [6], the inhibition in vivo at 5 mg/kg was 35.2%. For the same compound, the values for the EC50 in the experiment on PC-12 [7], with PC-12 [8] and in the experiment on PC-12 [9] were 96.3 µM, 45.7 µM and 50.9 µM, respectively.

For `COC(=O)[C@@H]1Cc2c([nH]c3ccccc23)[C@H](C[C@H]2OC[C@@H](N)[C@@H](C)O2)N1`, the inhibition in vivo at 20 mg/kg in the experiment with Mus musculus [1] came out at 45.1%; with Rattus norvegicus [2] it was 15.8%; with Rattus norvegicus [3] it was 39.7%; in the experiment on Rattus norvegicus [4], 27.1%.

As to `COc1ccc2c(c1)c(CC(=O)O)c(C)n2C(=O)c1ccc(Cl)cc1` [INDOMETHACIN], the inhibition in vivo at 10 mg/kg in the experiment on Mus musculus [5] is 73.6%. For the same compound, the inhibition in vivo at 20 mg/kg with Rattus norvegicus [2] was determined as 47.3%; with Rattus norvegicus [3] it was 65.1%; in the experiment on Rattus norvegicus [4], 54.3%.

Turning to `COc1ccc2[nH]cc(CCNC(C)=O)c2c1` [MELATONIN], the Ratio was 3.55 in the experiment with Rattus norvegicus [10] and 3.21 in the experiment with Rattus norvegicus [15]. Also, the Activity in the experiment with Rattus norvegicus [11] is 53.6 pg/mL; in the experiment with Rattus norvegicus [12], 1.75 nmol/mL; in the experiment on Rattus norvegicus [13] it was 40.6 nmol; with Rattus norvegicus [14], 8.6 U/g.

What is called inhibition in vivo is the change of the read-out against control, counted positive when it falls. The EC50 is the concentration at which the effect is half-maximal.
